ChEMBL document CHEMBL5143539, “Synthesis and evaluation of dual-action kanglemycin-fluoroquinolone hybrid antibiotics” (Bioorg Med Chem Lett, 2022)
In brackets after ≈: the same amount, converted by molar mass.

How the values were obtained:
Staphylococcus aureus [1] = assay: Antibacterial activity against wild type Staphylococcus aureus assessed as inhibition of bacterial growth; assay type: functional
HEK293 = assay: Cytotoxicity against HEK293 cells; assay type: toxicity, cell-based, Homo sapiens
Staphylococcus aureus [2] = assay: Antibacterial activity against Staphylococcus aureus harboring RpoBH481Y/ParCS80F/GyrAS84L triple mutant assessed as inhibition of bacterial growth; assay type: functional
Escherichia coli = assay: Antibacterial activity against Escherichia coli assessed as inhibition of bacterial growth; assay type: functional
Outline: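 Run in duplicate, with the same result obtained in each trial.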

Staphylococcus aureus [3] = assay: Antibacterial activity against ciprofloxacin resistant Staphylococcus aureus harboring ParCS80F and GyrAS84L double mutant assessed as inhibition of bacterial growth; assay type: functional
Staphylococcus aureus [4] = assay: Antibacterial activity against rifampicin resistant Staphylococcus aureus harboring RpoBH481Y mutant assessed as inhibition of bacterial growth; assay type: functional

| SMILES | MIC (Staphylococcus aureus [1]) | IC50 (HEK293) | MIC (Staphylococcus aureus [2]) | MIC (Escherichia coli) | MIC (Staphylococcus aureus [3]) | MIC (Staphylococcus aureus [4]) |
| --- | --- | --- | --- | --- | --- | --- |
| COc1c(N2CCCC(N(C)C(=O)CC(C)(C)C(=O)OC(C)[C@H]3/C=C/C=C(/C)C(=O)NC4=CC(=O)c5c(c(O)c(C)c6c5C(=O)[C@@](C)(O/C=C/[C@H](O[C@H]5C[C@@H]7OCO[C@@H]7[C@@H](C)O5)[C@@H](C)[C@@H](OC(C)=O)[C@H](C)[C@H](O)[C@H](C)[C@H]3O)O6)C4=O)C2)c(F)cc2c(=O)c(C(=O)O)cn(C3CC3)c12 (stereo partly specified) | 32 µg/mL (≈ 23.6 µM) | 23 µg/mL (≈ 17 µM) | > 64 µg/mL | > 64 µg/mL | 16 µg/mL (≈ 11.8 µM) | > 64 µg/mL |
| COc1c(N2CCNC(C)C2)c(F)cc2c(=O)c(C(=O)O)cn(C3CC3)c12 (stereo unspecified) [GATIFLOXACIN] | 0.063 µg/mL (≈ 0.168 µM) | – | 2 µg/mL (≈ 5.33 µM) | 0.016 µg/mL (≈ 0.0426 µM) | 2 µg/mL (≈ 5.33 µM) | 0.063 µg/mL (≈ 0.168 µM) |
| COc1c(N2CCN(C(=O)CC(C)(C)C(=O)OC(C)[C@H]3/C=C/C=C(/C)C(=O)NC4=CC(=O)c5c(c(O)c(C)c6c5C(=O)[C@@](C)(O/C=C/[C@H](O[C@H]5C[C@@H]7OCO[C@@H]7[C@@H](C)O5)[C@@H](C)[C@@H](OC(C)=O)[C@H](C)[C@H](O)[C@H](C)[C@H]3O)O6)C4=O)C(C)C2)c(F)cc2c(=O)c(C(=O)O)cn(C3CC3)c12 (stereo partly specified) | 64 µg/mL (≈ 47.8 µM) | 21 µg/mL (≈ 15.7 µM) | > 64 µg/mL | > 64 µg/mL | 32 µg/mL (≈ 23.9 µM) | > 64 µg/mL |
| CC(=O)O[C@H]1[C@H](C)[C@H](O)[C@H](C)[C@@H](O)[C@@H](C(C)OC(=O)C(C)(C)CC(=O)NC2(c3c(F)cc4c(=O)c(C(=O)O)cn5c4c3OC[C@@H]5C)CC2)/C=C/C=C(/C)C(=O)NC2=CC(=O)c3c(c(O)c(C)c4c3C(=O)[C@@](C)(O/C=C/[C@H](O[C@H]3C[C@@H]5OCO[C@@H]5[C@@H](C)O3)[C@H]1C)O4)C2=O (stereo partly specified) | 8 µg/mL (≈ 6.24 µM) | > 64 µg/mL | > 64 µg/mL | > 64 µg/mL | 8 µg/mL (≈ 6.24 µM) | > 64 µg/mL |
| CC(=O)O[C@H]1[C@H](C)[C@H](O)[C@H](C)[C@@H](O)[C@@H](C(C)OC(=O)C(C)(C)CC(=O)O)/C=C/C=C(/C)C(=O)Nc2c3oc4cc(NCCCN5Cc6cc(-c7ccc8c(=O)c(C(=O)O)cn(C9CC9)c8c7OC(F)F)ccc6[C@H]5C)cc(O)c4nc-3c3c4c(c(C)c(O)c3c2=O)O[C@](C)(O/C=C/[C@H](O[C@H]2C[C@@H]3OCO[C@@H]3[C@@H](C)O2)[C@H]1C)C4=O (stereo partly specified) | 4 µg/mL (≈ 2.55 µM) | > 64 µg/mL | > 64 µg/mL | > 64 µg/mL | 16 µg/mL (≈ 10.2 µM) | 8 µg/mL (≈ 5.1 µM) |
| CNC1CCCN(c2c(F)cc3c(=O)c(C(=O)O)cn(C4CC4)c3c2OC)C1 (stereo unspecified) [BALOFLOXACIN] | 0.13 µg/mL (≈ 0.334 µM) | – | 4 µg/mL (≈ 10.3 µM) | 0.5 µg/mL (≈ 1.28 µM) | 4 µg/mL (≈ 10.3 µM) | 0.13 µg/mL (≈ 0.334 µM) |
| CC(=O)O[C@H]1[C@H](C)[C@H](O)[C@H](C)[C@@H](O)[C@@H](C(C)OC(=O)C(C)(C)CC(=O)O)/C=C/C=C(/C)C(=O)Nc2c3oc4cc(N5Cc6cc(-c7ccc8c(=O)c(C(=O)O)cn(C9CC9)c8c7OC(F)F)ccc6[C@H]5C)cc(O)c4nc-3c3c4c(c(C)c(O)c3c2=O)O[C@](C)(O/C=C/[C@H](O[C@H]2C[C@@H]3OCO[C@@H]3[C@@H](C)O2)[C@H]1C)C4=O (stereo partly specified) | 1 µg/mL (≈ 0.662 µM) | > 64 µg/mL | > 64 µg/mL | 16 µg/mL (≈ 10.6 µM) | 1 µg/mL (≈ 0.662 µM) | 2 µg/mL (≈ 1.32 µM) |
| CC(=O)O[C@H]1[C@H](C)[C@H](O)[C@H](C)[C@@H](O)[C@@H](C(C)OC(=O)C(C)(C)CC(=O)N2Cc3cc(-c4ccc5c(=O)c(C(=O)O)cn(C6CC6)c5c4OC(F)F)ccc3[C@H]2C)/C=C/C=C(/C)C(=O)NC2=CC(=O)c3c(c(O)c(C)c4c3C(=O)[C@@](C)(O/C=C/[C@H](O[C@H]3C[C@@H]5OCO[C@@H]5[C@@H](C)O3)[C@H]1C)O4)C2=O (stereo partly specified) | 8 µg/mL (≈ 5.75 µM) | 19 µg/mL (≈ 13.7 µM) | > 64 µg/mL | > 64 µg/mL | 8 µg/mL (≈ 5.75 µM) | 16 µg/mL (≈ 11.5 µM) |
| CC(=O)O[C@H]1[C@H](C)[C@H](O)[C@H](C)[C@@H](O)[C@@H](C(C)OC(=O)C(C)(C)CC(=O)O)/C=C/C=C(/C)C(=O)Nc2c3oc4cc(N5CCC(CCCC(=O)N6Cc7cc(-c8ccc9c(=O)c(C(=O)O)cn(C%10CC%10)c9c8OC(F)F)ccc7[C@H]6C)CC5)cc(O)c4nc-3c3c4c(c(C)c(O)c3c2=O)O[C@](C)(O/C=C/[C@H](O[C@H]2C[C@@H]3OCO[C@@H]3[C@@H](C)O2)[C@H]1C)C4=O (stereo partly specified) | 64 µg/mL (≈ 38.4 µM) | > 64 µg/mL | > 64 µg/mL | > 64 µg/mL | 64 µg/mL (≈ 38.4 µM) | > 64 µg/mL |
| CC(=O)O[C@H]1[C@H](C)[C@H](O)[C@H](C)[C@@H](O)[C@@H](C(C)OC(=O)C(C)(C)CC(=O)O)/C=C/C=C(/C)C(=O)Nc2c3oc4cc(N5CCCn6nc(C(=O)N7Cc8cc(-c9ccc%10c(=O)c(C(=O)O)cn(C%11CC%11)c%10c9OC(F)F)ccc8[C@H]7C)cc6C5)cc(O)c4nc-3c3c4c(c(C)c(O)c3c2=O)O[C@](C)(O/C=C/[C@H](O[C@H]2C[C@@H]3OCO[C@@H]3[C@@H](C)O2)[C@H]1C)C4=O (stereo partly specified) | 16 µg/mL (≈ 9.55 µM) | > 64 µg/mL | > 64 µg/mL | > 64 µg/mL | 16 µg/mL (≈ 9.55 µM) | > 64 µg/mL |
| CC(=O)O[C@H]1[C@H](C)[C@H](O)[C@H](C)[C@@H](O)[C@@H](C(C)OC(=O)C(C)(C)CC(=O)N2CCN(c3cc4c(cc3F)c(=O)c(C(=O)O)cn4C3CC3)CC2)/C=C/C=C(/C)C(=O)NC2=CC(=O)c3c(c(O)c(C)c4c3C(=O)[C@@](C)(O/C=C/[C@H](O[C@H]3C[C@@H]5OCO[C@@H]5[C@@H](C)O3)[C@H]1C)O4)C2=O (stereo partly specified) | 16 µg/mL (≈ 12.4 µM) | 23 µg/mL (≈ 17.8 µM) | > 64 µg/mL | > 64 µg/mL | 32 µg/mL (≈ 24.7 µM) | > 64 µg/mL |
| CC(=O)O[C@H]1[C@H](C)[C@H](O)[C@H](C)[C@@H](O)[C@@H](C(C)OC(=O)C(C)(C)CC(=O)N[C@H]2[C@@H]3CN(c4nc5c(cc4F)c(=O)c(C(=O)O)cn5-c4ccc(F)cc4F)C[C@@H]32)/C=C/C=C(/C)C(=O)NC2=CC(=O)c3c(c(O)c(C)c4c3C(=O)[C@@](C)(O/C=C/[C@H](O[C@H]3C[C@@H]5OCO[C@@H]5[C@@H](C)O3)[C@H]1C)O4)C2=O (stereo partly specified) | 8 µg/mL (≈ 5.8 µM) | > 64 µg/mL | > 64 µg/mL | > 64 µg/mL | 8 µg/mL (≈ 5.8 µM) | 16 µg/mL (≈ 11.6 µM) |
| COc1c(N2C[C@@H]3CCCN[C@@H]3C2)c(F)cc2c(=O)c(C(=O)O)cn(C3CC3)c12 [MOXIFLOXACIN] | 0.016 µg/mL (≈ 0.0399 µM) | – | – | 0.031 µg/mL (≈ 0.0772 µM) | – | 0.016 µg/mL (≈ 0.0399 µM) |
| C[C@H]1NCc2cc(-c3ccc4c(=O)c(C(=O)O)cn(C5CC5)c4c3OC(F)F)ccc21 [GARENOXACIN] | 0.016 µg/mL (≈ 0.0375 µM) | – | 0.5 µg/mL (≈ 1.17 µM) | 0.016 µg/mL (≈ 0.0375 µM) | 0.5 µg/mL (≈ 1.17 µM) | 0.016 µg/mL (≈ 0.0375 µM) |
| C[C@H]1COc2c(C3(N)CC3)c(F)cc3c(=O)c(C(=O)O)cn1c23 [PAZUFLOXACIN] | 0.13 µg/mL (≈ 0.408 µM) | – | 4 µg/mL (≈ 12.6 µM) | 0.016 µg/mL (≈ 0.0503 µM) | 4 µg/mL (≈ 12.6 µM) | 0.13 µg/mL (≈ 0.408 µM) |
| N[C@@H]1[C@H]2CN(c3nc4c(cc3F)c(=O)c(C(=O)O)cn4-c3ccc(F)cc3F)C[C@@H]12 [TROVAFLOXACIN] | 0.0078 µg/mL (≈ 0.0187 µM) | – | 1 µg/mL (≈ 2.4 µM) | 0.0078 µg/mL (≈ 0.0187 µM) | 1 µg/mL (≈ 2.4 µM) | 0.016 µg/mL (≈ 0.0384 µM) |
| O=C(O)c1cn(C2CC2)c2cc(N3CCNCC3)c(F)cc2c1=O [CIPROFLOXACIN] | 0.25 µg/mL (≈ 0.754 µM) | – | – | – | 32 µg/mL (≈ 96.6 µM) | 0.25 µg/mL (≈ 0.754 µM) |
| CO/N=C1\CN(c2nc3c(cc2F)c(=O)c(C(=O)O)cn3C2CC2)CC1CN (stereo unspecified) [GEMIFLOXACIN] | 0.016 µg/mL (≈ 0.0411 µM) | – | 1 µg/mL (≈ 2.57 µM) | 0.0078 µg/mL (≈ 0.02 µM) | 1 µg/mL (≈ 2.57 µM) | 0.016 µg/mL (≈ 0.0411 µM) |
| N[C@@H]1CCCCN(c2c(F)cc3c(=O)c(C(=O)O)cn(C4CC4)c3c2Cl)C1 [BESIFLOXACIN] | 0.031 µg/mL (≈ 0.0787 µM) | – | 0.5 µg/mL (≈ 1.27 µM) | 0.25 µg/mL (≈ 0.635 µM) | 0.5 µg/mL (≈ 1.27 µM) | 0.031 µg/mL (≈ 0.0787 µM) |
| CC(=O)O[C@H]1[C@H](C)[C@H](O)[C@H](C)[C@@H](O)[C@@H](C(C)OC(=O)C(C)(C)CC(=O)O)/C=C/C=C(/C)C(=O)NC2=CC(=O)c3c(c(O)c(C)c4c3C(=O)[C@@](C)(O/C=C/[C@H](O[C@H]3C[C@@H]5OCO[C@@H]5[C@@H](C)O3)[C@H]1C)O4)C2=O (stereo partly specified) | 0.25 µg/mL (≈ 0.255 µM) | – | > 64 µg/mL | > 64 µg/mL | 0.25 µg/mL (≈ 0.255 µM) | > 64 µg/mL |
